Reference: publication PMC5508335 (Journal of Veterinary Internal Medicine, 2017)

Experiments:
[1] = test system: canine, human, and murine glioma cell lines; experiment: In vitro sensitivity of glioma cell lines; format: cell-based; conditions: monotherapy, biologically relevant exposures
How it was run: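 Murine, canine and human glioma cell lines were tested for in vitro sensitivity to the test compound and to radiation, each given as monotherapy. PC-3 expression in the same lines was also evaluated.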

[2] = test system: dogs with spontaneously-arising glioma and meningioma; format: in vivo, dog; conditions: six dogs
How it was run: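 Dogs with spontaneously arising glioma or meningioma received the oral test compound together with conventional therapies. Tolerability was assessed, with serial clinical and MRI outcome assessments.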

dogs with MUE = experiment: Retrospective survival of dogs with MUE given cytarabine CRI; format: in vivo, dog; conditions: 22 dogs, at least 1 CRI treatment; range 61 – 1312
[3] = test system: healthy purpose-bred cats; conditions: in vivo
thyroid TT4 response = experiment: TSH stimulation test, serum TT4; format: in vivo, dog; conditions: 6 dogs, oral hydrocortisone for 90 days
diabetic cats = experiment: One-year randomized trial of insulin types in diabetic cats; format: in vivo, cat; conditions: BID insulin, glargine=24, PZIR=22
dogs with EPI = experiment: Oral cobalamin supplementation in dogs with EPI, serum cobalamin; format: in vivo, dog; conditions: daily cyanocobalamin tablets, 28–199 days; 10 dogs; at inclusion 204
How it was run: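 Dogs entered with EPI diagnosed by subnormal serum cTLI (reference 5–35 μg/L) and an initial serum cobalamin of 350 ng/L or less (reference 234–811 ng/L). All received daily oral cyanocobalamin tablets at 1 mg/tablet.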

Molecule: C=CCc1cccc(/C=N/NC(=O)CN2CCN(Cc3ccccc3)CC2)c1O [PAC‐1]
- in vitro sensitivity of glioma cell lines [1]: show in vitro sensitivity
- partial responses [2]: 3 dogs

Molecule: Nc1ccn([C@@H]2O[C@H](CO)[C@@H](O)[C@@H]2O)c(=O)n1 [cytarabine]
- Survival, median (dogs with MUE): 258.5 days

Molecule: Cc1cccc([C@H](C)c2cnc[nH]2)c1C [dexmedetomidine]
- cats with successful emesis [3]: 58%

Molecule: C[C@]12CCC(=O)C=C1CC[C@@H]1[C@@H]2[C@@H](O)C[C@@]2(C)[C@H]1CC[C@]2(O)C(=O)CO [hydrocortisone]
- mean basal serum TT4 concentration (thyroid TT4 response): 0.32 µg/dL

Molecule: PZIR: human-recombinant protamine zinc insulin
- cats achieving remission (diabetic cats): 23%

Molecule: cyanocobalamin [CBL]
- median serum CBL concentration after supplementation (dogs with EPI): 1,113 ng/L
